Assay results of several laboratories.
Protocols differ between the studies behind these lines.
Observed: enzyme activity
Mode: inhibitor
LCK: Tyrosine-protein kinase Lck (LCK, Homo sapiens, UniProt P06239)
LCK phosphorylated: Tyrosine-protein kinase Lck, phosphorylated (LCK, Homo sapiens, UniProt P06239)

Compound | target | assay | conditions | remaining activity [%]
N#CCCc1ccc2c(c1)-c1[nH]c3ccc([N+](=O)[O-])cc3c1CC(=O)N2 | LCK |  | 0.5 µM | 78.2
CC(C)(C)c1nc(-c2cccc(NS(=O)(=O)c3c(F)cccc3F)c2F)c(-c2ccnc(N)n2)s1 | LCK | radiometric | 1 µM | 38
Cc1cnc(NC2CCOCC2)nc1-n1cnc(C(=O)NC(CN)c2cc(F)cc(Cl)c2)c1 (stereo not drawn) | LCK | radiometric | 1 µM | 100
Cc1ccc(C(=O)Nc2ccc(CN3CCN(C)CC3)c(C(F)(F)F)c2)cc1C#Cc1cnc2cccnn12 | LCK |  | 23.5 nM | 0.8
O=C(Nc1cnn(-c2csc(C(=O)NC3COC3)c2)c1)Nc1c(F)cccc1Cl | LCK |  | 5 µM | 94.2
CCN(CC)CCNC(=O)c1c(C)[nH]c(/C=C2\C(=O)Nc3ccc(Cl)cc32)c1C | LCK |  | 0.5 µM | 11.8
Cn1c(=O)n(-c2ccc(C(C)(C)C#N)cc2)c2c3cc(-c4cnc5ccccc5c4)ccc3ncc21 | LCK |  | 10 µM | 54
O=C1NC(=O)c2cc(Nc3ccc(F)cc3)c(Nc3ccc(F)cc3)cc21 | LCK |  | 0.5 µM | 98.4
Oc1cccc(-c2nc(N3CCOCC3)c3oc4ncccc4c3n2)c1 | LCK |  | 10 µM | 85
COc1cc2c(N3CCN(C(=O)Nc4ccc(OC(C)C)cc4)CC3)ncnc2cc1OCCCN1CCCCC1 | LCK |  | 0.5 µM | 87.1
CCN(CC)c1ccc(C2=NNC(=O)CC2C)cc1[N+](=O)[O-] (stereo not drawn) | LCK phosphorylated |  | 10 µM | 104
COc1cc(Cl)c(C(=O)N[C@@H](CN[C@H]2CC[C@@H](N)CC2)Cc2ccc(C#N)cc2)cc1-c1ccc(CN[C@H](C)c2ccc(C)cc2)o1 | LCK |  | 1 µM | 75
Cc1ccc(NC(=O)c2ccc(C)c(C(F)(F)F)c2)cc1C#Cc1nn(C2CCC(O)CC2)c2ncnc(N)c12 (stereo not drawn) | LCK |  | 10 µM | 0
CC(C)N(CCC(=O)c1ccc2ccccc2c1)Cc1ccccc1 | LCK |  | 0.5 µM | 98.9
COc1cc(Nc2cnc(C#N)c(O[C@H](C)CN(C)C)n2)ncc1-c1cnn(C)c1 | LCK | radiometric | 10 µM | 20
Cc1[nH]c(/C=C2\C(=O)Nc3ccc(F)cc32)c(C)c1C(=O)N[C@H]1CCN(C(=O)N(C)C)C1 | LCK |  | 0.1 µM | 87
CC(C)(O)[C@H]1CC[C@H](Nc2ccc3ncc(-c4cccc(C(F)(F)F)c4)n3n2)CC1 | LCK |  | 1 µM | 11.1
O=c1c2ccccc2[nH]c(=S)n1CCN1CCC(=C(c2ccc(F)cc2)c2ccc(F)cc2)CC1 | LCK |  | 0.5 µM | 99.5
Nc1ncnc2occ(-c3ccc(NC(=O)Nc4cc(C(F)(F)F)ccc4F)cc3)c12 | LCK |  | 20 µM | 0.1
CCCOc1ccc(OC)c(F)c1C(=O)c1ccc(C(=O)N[C@@H]2CNC[C@H]2NC(=O)c2ccc3[nH]ncc3c2)cc1 | LCK phosphorylated |  | 10 µM | 18
Nc1nc(Nc2ccccc2)sc1C(=O)c1c(F)cccc1F | LCK |  | 10 µM | 49
